A short description of data set [1]: Drug metabolism in microsomes (unknown origin) assessed as retention time treated with 10 uM triclocarban by LC-UV-MS method. It is filed as ADME, Microsome.
Data set [2] is described as follows: Drug metabolism in human intestinal microsomes assessed as glucuronidation incubated for 5 mins prior to UDPGA addition measured after 5 to 30 mins by LC-UV analysis. It is filed as ADME, Intestine, Microsome. The procedure, abridged:
(§1)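 Microsomes or Sf-9 Supersomes (5 µg protein in 200 µL 100 mM potassium phosphate pH 7.4) pre-treated with alamethicin on ice 15 min; substrate 10 µM final (2% DMSO), MgCl2 and saccharolactone 10 mM each; 5 min preincubation at 37 °C, then UDPGA to start. Samples taken at 5, 10, 15, 30 min (or 2, 5, 10, 15 min) into ACN with internal standard; LC-UV-ESI-MS/MS.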

The target of data set [3] is T1, UDP-glucuronosyltransferase 1A1 (Homo sapiens, UniProt P22309).
T1 sequence (P22309 whole entry): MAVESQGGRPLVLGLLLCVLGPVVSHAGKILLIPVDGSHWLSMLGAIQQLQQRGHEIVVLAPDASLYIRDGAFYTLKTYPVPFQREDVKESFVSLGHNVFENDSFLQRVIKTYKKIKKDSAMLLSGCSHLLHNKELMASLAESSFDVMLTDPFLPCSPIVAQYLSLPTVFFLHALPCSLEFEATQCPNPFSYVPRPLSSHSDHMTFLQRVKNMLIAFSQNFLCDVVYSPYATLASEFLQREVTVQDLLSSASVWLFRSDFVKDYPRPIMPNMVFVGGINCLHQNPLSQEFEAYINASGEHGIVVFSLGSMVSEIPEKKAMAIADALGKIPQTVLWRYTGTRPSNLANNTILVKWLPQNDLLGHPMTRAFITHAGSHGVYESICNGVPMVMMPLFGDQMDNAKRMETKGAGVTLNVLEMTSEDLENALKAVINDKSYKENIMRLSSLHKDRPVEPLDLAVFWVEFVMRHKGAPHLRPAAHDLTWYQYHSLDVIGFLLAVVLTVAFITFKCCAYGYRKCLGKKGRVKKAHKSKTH
Kind of data set: Drug metabolism assessed as human UGT1A1-mediated glucuronidation expressed in baculovirus infected insect sf9 cells incubated for 5 mins prior to UDPGA addition measured after 5 to 30 mins by LC-UV analysis. It is filed as ADME. The procedure, abridged:
as §1

The target of data set [4] is T2, UDP-glucuronosyltransferase 2B4 (Homo sapiens, UniProt P06133).
T2 sequence (P06133 whole entry): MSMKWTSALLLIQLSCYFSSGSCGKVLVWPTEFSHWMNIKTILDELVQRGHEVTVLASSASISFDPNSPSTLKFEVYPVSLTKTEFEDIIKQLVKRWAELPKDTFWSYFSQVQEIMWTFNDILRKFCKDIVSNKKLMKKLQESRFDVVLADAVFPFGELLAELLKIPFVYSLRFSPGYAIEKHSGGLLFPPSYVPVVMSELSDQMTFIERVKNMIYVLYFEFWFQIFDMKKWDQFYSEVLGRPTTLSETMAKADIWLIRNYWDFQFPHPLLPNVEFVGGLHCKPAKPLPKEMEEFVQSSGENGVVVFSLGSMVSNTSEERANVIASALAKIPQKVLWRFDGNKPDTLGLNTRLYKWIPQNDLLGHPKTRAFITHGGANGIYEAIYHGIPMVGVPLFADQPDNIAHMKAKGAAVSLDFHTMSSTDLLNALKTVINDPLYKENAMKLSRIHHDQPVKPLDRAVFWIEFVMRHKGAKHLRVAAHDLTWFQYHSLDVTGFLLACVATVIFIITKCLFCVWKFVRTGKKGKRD
Kind of data set: Drug metabolism assessed as human UGT2B4-mediated glucuronidation expressed in baculovirus infected insect sf9 cells incubated for 5 mins prior to UDPGA addition measured after 5 to 30 mins by LC-UV analysis. It is filed as ADME. The procedure, abridged: as §1

In data set [5] the target is T3, UDP-glucuronosyltransferase 2B7 (Homo sapiens, UniProt P16662).
T3 sequence (P16662 whole entry): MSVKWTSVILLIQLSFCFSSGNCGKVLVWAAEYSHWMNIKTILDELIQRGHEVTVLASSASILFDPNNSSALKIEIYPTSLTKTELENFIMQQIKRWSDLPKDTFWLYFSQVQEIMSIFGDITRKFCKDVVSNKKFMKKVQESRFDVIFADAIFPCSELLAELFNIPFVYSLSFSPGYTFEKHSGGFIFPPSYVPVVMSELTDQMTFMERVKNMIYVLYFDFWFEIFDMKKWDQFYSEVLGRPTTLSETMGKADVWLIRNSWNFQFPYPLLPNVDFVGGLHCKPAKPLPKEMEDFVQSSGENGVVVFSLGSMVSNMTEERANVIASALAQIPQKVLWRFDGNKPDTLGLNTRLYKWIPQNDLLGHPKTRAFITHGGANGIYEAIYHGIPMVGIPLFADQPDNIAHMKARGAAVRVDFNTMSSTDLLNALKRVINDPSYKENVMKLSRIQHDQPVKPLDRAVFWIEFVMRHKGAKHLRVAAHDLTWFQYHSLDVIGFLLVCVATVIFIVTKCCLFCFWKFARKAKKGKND
Kind of data set: Drug metabolism assessed as human UGT2B7-mediated glucuronidation expressed in baculovirus infected insect sf9 cells incubated for 5 mins prior to UDPGA addition measured after 5 to 30 mins by LC-UV analysis. It is filed as ADME. The procedure, abridged: as §1

For data set [6], the target named is T4, UDP-glucuronosyltransferase 2B17 (Homo sapiens, UniProt O75795).
T4 sequence (O75795 whole entry): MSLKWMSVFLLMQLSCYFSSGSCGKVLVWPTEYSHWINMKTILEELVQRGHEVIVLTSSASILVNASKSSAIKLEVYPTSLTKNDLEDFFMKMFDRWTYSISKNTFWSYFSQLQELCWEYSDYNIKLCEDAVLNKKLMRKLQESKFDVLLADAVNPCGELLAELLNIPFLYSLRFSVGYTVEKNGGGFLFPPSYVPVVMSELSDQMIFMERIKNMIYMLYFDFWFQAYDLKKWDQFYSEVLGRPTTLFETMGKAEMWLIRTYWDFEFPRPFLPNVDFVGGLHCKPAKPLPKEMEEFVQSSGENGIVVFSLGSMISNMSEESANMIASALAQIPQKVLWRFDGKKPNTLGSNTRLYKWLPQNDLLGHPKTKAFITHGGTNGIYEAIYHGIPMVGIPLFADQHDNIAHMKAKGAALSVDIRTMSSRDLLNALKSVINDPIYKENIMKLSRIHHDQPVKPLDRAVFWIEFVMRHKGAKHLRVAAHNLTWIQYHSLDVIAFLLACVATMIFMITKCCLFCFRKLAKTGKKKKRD
Kind of data set: Drug metabolism assessed as human UGT2B17-mediated glucuronidation expressed in baculovirus infected insect sf9 cells incubated for 5 mins prior to UDPGA addition measured after 5 to 30 mins by LC-UV analysis. It is filed as ADME. The procedure, abridged:
as §1

For the compound `O=C(Nc1ccc(Cl)c(Cl)c1)Nc1ccc(Cl)cc1O`, the Retention_time in data set [1] turned out to be 6.81 min. In addition, the Drug metabolism in data set [2] is reported as 5700 pmol/min/mg; in data set [3], 850 pmol/min/mg; in data set [4], “metabolite_not_detected”; in data set [5] (BLD = below limit of detection), “BLD”; in data set [6], “metabolite_not_detected”.
`O=C(Nc1ccc(Cl)cc1)Nc1cc(Cl)c(Cl)cc1O`: the Retention_time in data set [1] is on record as 7.45 min. The Drug metabolism is on record as 3900 pmol/min/mg in data set [2]; 820 pmol/min/mg in data set [3]; “metabolite_not_detected” in data set [4]; “BLD” in data set [5] (BLD = below limit of detection); “metabolite_not_detected” in data set [6].
On to `O=C(Nc1ccc(Cl)c(O)c1)Nc1ccc(Cl)c(Cl)c1`, for which, in data set [1], the Retention_time is 4.61 min. For the same compound, the Drug metabolism was 7100 pmol/min/mg in data set [2]; 520 pmol/min/mg in data set [3]; “metabolite_not_detected” in data set [4]; “metabolite_not_detected” in data set [5]; “metabolite_not_detected” in data set [6].

For the origin of these results see ChEMBL document CHEMBL3525967, “In vitro glucuronidation of the antibacterial triclocarban and its oxidative metabolites” (Drug Metab Dispos, 2012).
